HSP90 inh: blocks HSP90-mediated luciferase refolding in reticulocyte lysate. inhibition, % at 5.6 µM. Rabbit reticulocyte lysate, luciferase refolding luminescence, 3 h. AID 1789. actives 0.91% (n = 290,000);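 active = inhibition above the screen-wide mean plus 3 SD, computed separately per campaign, cut at about 16% in these data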;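 also: 0% = DMSO wells and 100% = 60 µM geldanamycin wells; inhibitors lower the luminescence because luciferase stays unfolded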
HSF-1 act: increases HSF-1 driven luciferase reporter signal; activation, % at 9 µM; NIH3T3-HGL HSF-1 luciferase reporter, MG132, 8 h; 100% = twice DMSO control signal; actives 1.7% (n = 300,000);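 active = mean replicate activation of at least 50% with a set share of replicates each reaching 50%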;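 also: 0% = median of the neutral control wells and 100% = twice that signal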
HCV NS3 hel inh: HCV NS3 helicase inhibition; inhibition, % at 10.9 µM; NS3 helicase DNA unwinding, Cy5 molecular beacon fluorescence; actives 0.56% (n = 290,000); AID 1800;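 active = inhibition above the mean of all tested compounds plus 3 SD, set per campaign, cut at about 35% in these data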;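 also: 0% = DMSO wells and 100% = thioflavine S control wells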
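Assay system – hepatitis C virus NS3 helicase domain fragment enzyme · Buffer or medium – MOPS pH 6.5, MgCl2, DTT, Tween20, BSA · Reagent – Cy5/quencher beacon DNA duplex and ATP to start · Compound – single 10.9 µM dose · Timing – 1 h at 25 °C · Technique – Cy5 beacon fluorescence read at start and 1 h · Measure – % inhibition of unwinding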
Lipid droplet: hepatic lipid droplet formation modulation | AML12 mouse hepatocytes, oleate lipid droplets, BODIPY imaging | inhibition, % at 6.5 µM | actives 0.4% (n = 240,000) | AID 1656;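 active = lipid droplet intensity inhibited by at least 50%, with more than 500 cells counted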
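Material – AML12 mouse liver cells · Also added – oleate loading, 100 µM · Compound dosing – 6.5 µM single-point dosing · Times – overnight treatment with compound plus oleate · Measured by – fluorescence imaging, 20x objective, two fields per well · Read-out – percent inhibition of filter-corrected integrated lipid droplet intensity per well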
HSF1 inhib: HSF1 inhibition; AID 2098; actives 0.77% (n = 300,000); activity change, negative = inhibition, % at 7.5 µM (by protocol); NIH3T3-HGL HSE-luciferase, MG132-induced, luminescence 8 h; stronger effect = lower value;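 active = more than half of replicate wells show activity change below -50%, luminescence cut by over half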;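 also: luciferase reports HSF-1 transcriptional activity via heat shock element; 0% = median of DMSO wells and -100% = zero luminescence signal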
* = called active by the depositor; . = no result given. Sampled rows, rich in hits. Any-hit rate of the full collection: about 3.8%.

SMILES	HSP90 inh	HSF-1 act	HCV NS3 hel inh	Lipid droplet	HSF1 inhib
COc1cccc(N(C(=O)c2nc3nccc(C)n3n2)c2nc3ccccc3s2)c1	-3	121*	-16	7	69
CCOc1nc(C)ccc1-c1noc(-c2ccccn2)n1	0	-1	1	.	1
Cc1ccc2nsnc2c1N(S(C)(=O)=O)S(C)(=O)=O	4	3	-15	2	-6
C[N+]1([O-])[C@@H]2Cc3cc4c(cc3[C@@H]1Cc1cc3c(cc12)OCO3)OCO4 (stereo partly drawn)	.	2	.	15	2
O=C1c2cc([N+](=O)[O-])cc3cc([N+](=O)[O-])cc(c23)C(=O)N1c1ccccn1	-5	124*	6	-22	92
CC(Oc1ccc2c3c(c(=O)oc2c1)CCCC3)C(=O)NCC(O)c1ccccc1 (stereo not drawn)	-1	2	-5	2	-2
O=C(Nc1ccccc1)C1=C(c2ccccc2)S(=O)(=O)CCS1(=O)=O	1	-68	19	-1	-62*
CC(C)NC(=O)c1ccc(COc2cc(Cl)ccc2Cl)o1	3	6	-11	-16	7
Cc1cc(NC(=O)CCCS(=O)(=O)c2nc(-c3cccs3)cc(C(F)(F)F)n2)no1	1	205*	0	.	159
CS(=O)(=O)Nc1cccc(C2=NN(C(=O)CCCC(=O)O)C(c3cccs3)C2)c1 (stereo not drawn)	4	63*	-2	.	18
Cn1cccc1Cc1nnc(SCC(=O)N2CCc3ccccc32)n1CCc1ccccc1	22*	4	3	-52	3
COc1cccc(C(=O)Nc2cc3c(cc2Cl)OCCCO3)c1	1	54*	-6	-5	18
C/C(CCc1oc2c(Br)cc(Br)cc2c1-c1ccc(C)o1)=N\O	2	80*	22	-27	40
COc1cc(OC)c(C(=O)/C=C/c2ccc(OCc3ccccc3)c(OC)c2)c(OC)c1	4	37	4	-5	20
CC1(c2ccccc2)NC(=O)N(CC(=O)Nc2ccccc2C(=O)NC2CC2)C1=O (stereo not drawn)	-1	-14	4	0	-7
Cc1ccc2cn[nH]c2c1NC(N)=S	13	-5	1	5	11
N#Cc1c(Cl)nc(N/N=C/c2ccccc2)c(Cl)c1Cl	2	63*	7	-1	37
CC(C)N(C(=S)Nc1cccc(C(F)(F)F)c1)C(C)c1ccccn1 (stereo not drawn)	0	-8	19	-3	-8
Cc1cc(C)n(Cc2ccc(Cl)cc2Cl)c(=O)c1S(=O)(=O)c1ccccc1	1	59*	1	-38	23
COc1ccc(CCN=C(NS(=O)(=O)c2ccccc2)c2ccccc2)cc1OC	-1	59*	-4	3	9
COc1ccc(NC(=O)n2ncc3c(C)cccc32)cc1	2	60*	-19	-1	39
Cc1ccc(CCNC(=O)c2cc(-c3ccncc3)nc3ccccc23)cc1	-2	45	-7	10	26
CC1CN(C(=O)Cn2c(=O)oc3ccccc32)CC(C)O1 (stereo not drawn)	2	5	-8	-36	7
O=C(Nc1ccccc1[N+](=O)[O-])c1cccc(N2C(=O)CCC2=O)c1	3	54*	7	-6	18
CCOC(=O)c1c(C)[nH]c(C(=O)Cn2nnc(-c3ccccc3)n2)c1C	-4	-13	15	.	-7
SMILES	HSP90 inh	HSF-1 act	HCV NS3 hel inh	Lipid droplet	HSF1 inhib
Fc1c(F)c(F)c(CSc2nc3ccccc3[nH]2)c(F)c1F	-1	56*	-1	-6	33
Cc1cc(OCC(=O)NNC(=O)c2cccnc2)cc(C)c1Cl	-2	.	1	4	.
CCCn1c(=O)[nH]c(=O)c2c1nc(-c1ccccc1OC(F)F)n2CCOC	3	53*	-2	.	23
Cc1ccc(N=N/C(=C\O)C(=O)c2ccc(Cl)cc2)cc1	3	-64	0	5	-64*
Cc1ccc(NC(=O)CN(C)C(=S)NC2CC2)cc1	-2	-13	3	-4	2
CCCCNC(=S)Nc1ccc(OC)nc1	-4	65*	1	10	23
Cc1cc(=O)n(-c2ccc(C(=O)O)cc2)[nH]1	3	0	-22	-20	-7
CCOC(=O)C1=C(C)C/C(=N\NC(=O)c2ccccc2O)CC1	-1	46	2	-18	21
C/C(=N\NC(=O)CCC(=O)Nc1ccc(C)c(C)c1)c1cccs1	-3	6	8	-1	-3
O=C(Oc1c(-c2ccccc2)oc2ccccc2c1=O)c1ccccc1	-2	9	-8	.	2
O=C(N/N=C/c1ccccn1)c1ccc(Cl)c(Cl)c1	5	-17	-6	-10	-16
COc1ccccc1-c1cc(C(=O)NC(C)C)no1	1	54*	-19	.	35
N#Cc1nc(-c2cccc3ccccc23)oc1NCCN1CCCCC1	-2	70*	-10	-22	55
C/C(CC(=O)Nc1cccc2c1CCCC2)=N\NC(=O)COc1ccccc1	-4	61*	8	-7	29
OCCC1CN(Cc2cccn2-c2ncccn2)CCN1CCc1ccccc1 (stereo not drawn)	-1	-14	1	7	-9
NC(=O)c1ccsc1NC(=O)CSc1ccccc1F	-3	58*	-1	-6	22
O=C(NCc1ccc(Cl)cc1)c1n[nH]c([N+](=O)[O-])c1Cl	-3	22	16	-11	12
CCC(C)c1ccccc1N1CC(C(=O)NCCc2ccc(OC)c(OC)c2)CC1=O (stereo not drawn)	.	-10	.	.	-5
CCCC(=O)O/N=C(\c1ccccc1)c1ccncc1	-6	57*	4	.	13
CCN(CC)C(=O)CSc1nc2c(sc(=S)n2-c2ccccc2)c(=O)n1Cc1ccco1	-2	67*	4	-8	43
Nc1ncnc2nc(N3CCN(C(=O)c4ccccc4)CC3)[nH]c12	-1	-80	-1	.	-73*
CC(C)NOC(=O)c1ccc(Cl)cc1	-1	-14	9	0	-10
Cc1cc(NC(=S)NC(=O)/C=C/c2ccc(S(=O)(=O)N3CCOCC3)cc2)ccc1Br	-3	100*	-12	-7	85
O=C(CSc1nnc(COc2ccc3c(c2)CCCC3)o1)Nc1ccc(F)cc1	2	-67	3	.	-58*
CCN(CC1COc2ccccc2O1)C(=S)NC1CC2CCC1C2 (stereo not drawn)	-3	-3	-7	-7	3
CCOc1ccccc1/C=C/c1onc(C)c1S(=O)(=O)N1CCC(C(=O)NC(C)(C)C)CC1	4	-86	-8	-27	-83*

Assay outcomes from PubChem.
